Reference: paper PMC4698108 (Mucosal immunology, 2015)

Tests used:
[1] = system: HLA-DP2 variants with substitutions at positions 26, 68 and 69 of the β-chain; type: cell-based, human
Outline: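 Human AV22 and murine Vβ6⁺ transfectomas were given BeSO₄ presented by fibroblasts expressing wild-type HLA-DP2 or β-chain variants carrying alanine, glutamine or lysine at positions 26, 68 or 69. Be-induced IL-2 (pg/ml) was measured by ELISA.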

[2] = system: Vβ6+ CD4+ T cells in lung and BAL; experiment: TCR Vβ6 expression on CD4+ T cells after BeO exposure; type: in vivo, HLA-DP2 Tg FVB/N mice
Outline: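 HLA-DP2 Tg FVB/N mice, 6–8 weeks old, were anesthetized with isoflurane and given 100 μg BeO by oropharyngeal aspiration on days 0, 1, 2, 14, 15, 18 and 19, then sacrificed on day 21. BAL used three 0.5 ml PBS instillations, pooled from 20 mice. Lungs were collagenase-digested (1 mg/ml, 30 min, 37°C). Cells were stained with a seven-mAb anti-Vβ panel, and small versus blasting lymphocytes were gated by forward/side scatter.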

[3] = BAL cells pooled from 20 BeO-exposed HLA-DP2 Tg mice

Row | Structure (SMILES) | Be-induced IL-2 secretion with the EA68 HLA-DP2 β-chain variant ([1]; AV22 transfectoma (Figure 4B)) | Be-induced IL-2 secretion with amino acid substitutions at positions 26, 68 and 69 of the HLA-DP2 β-chain ([1]; human TCR AV22 and five murine T cell transfectomas, alanine, glutamine or lysine substitutions (Figure 4B)) | frequency of CD4+ T cells expressing Vβ6, blasting (large forward scatter) T cells [2, 3] [%] | frequency of CD4+ T cells expressing Vβ6, small lymphocyte gate [2, 3] [%] | percentage of BAL CD4+ T cells expressing Vβ6 ([2]; BAL of BeO-exposed mice, overall value given in text, unexposed lung 11.1%) [%]
1 | O=S(=O)([O-])[O-].[Be+2] [BeSO4] | partial reduction in IL-2 secretion | abrogated Be-induced IL-2 secretion |  |  | 
2 | [Be]=[O] [BeO, Be oxide] |  |  | 22.5 | 13.7 | 16.8
